Hits are enriched below; roughly 1.6% of the tested compounds scored in any of these assays.
eIF4E-4G inh: blocks eIF4E binding to eIF4G | AID 782 | P63073+Q04637 | inhibition, % at 21.7 µM | 220,000 compounds, 0.37% hits | TR-FRET eIF4E-eIF4GI(517-606) binding, 2 h;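 further: 0% = full FRET control wells and 100% = background wells lacking eIF4GI fragment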
TbMetRS inhib: blocks T. brucei methionyl-tRNA synthetase activity; purified T. brucei MetRS, ATP depletion, Kinase-Glo luminescence; inhibition, % at 11.9 µM; 360,000 compounds, 0.4% hits; AID 624268;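 active means inhibition above a per-plate cutoff of the control wells' mean inhibition plus 3 SD, cut at about 5.5% in these data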;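 further: 0% = DMSO wells median and 100% = median of wells with control inhibitor compound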
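System: purified T. brucei MetRS enzyme / Detection: Kinase-Glo luciferase luminescence reporting remaining unconsumed ATP / Medium: HEPES buffer with MgCl2, KCl, DTT, spermine, BSA, pyrophosphatase / Replication: singlicate, one well per compound / Evaluation: percent inhibition relative to median high and low control wells / Schedule: 2 h aminoacylation at 25 °C after 15 min preincubation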
SUMO HTRF inh: SUMOylation inhibition | P63279 | HTRF SUMOylation assay, SAE1/SAE2 + UBC9, in vitro | inhibition, % at 35 µM | 290,000 compounds, 0.36% hits | AID 2006; in the data active means inhibition above about 50%, passing the limit was not always enough
Target sequence (P63279 whole entry, looked up): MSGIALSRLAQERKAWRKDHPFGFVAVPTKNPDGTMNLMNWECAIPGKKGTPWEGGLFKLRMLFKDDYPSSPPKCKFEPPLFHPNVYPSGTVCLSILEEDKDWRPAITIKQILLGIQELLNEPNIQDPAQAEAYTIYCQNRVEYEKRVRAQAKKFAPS
p97 ATPase inh: blocks human p97 ATPase activity. recombinant p97 ATPase, Kinase-Glo ATP luminescence, 3 h. P55072. 220,000 compounds, 0.42% hits. inhibition, % at 8 µM; in the data active means inhibition above about 15%;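 further: 0% = DMSO vehicle and 100% = wells lacking enzyme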
14-3-3 Bad inh: disrupts binding of bovine 14-3-3 zeta to phospho-Bad peptide; AID 781; inhibition, % at 21.7 µM; TR-FRET 14-3-3zeta/Dy647-pBad peptide displacement, 1 h; 220,000 compounds, 0.71% hits;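 active means inhibition above about 70%, limit read from the data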;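 further: 0% = full 14-3-3 plus peptide FRET controls and 100% = background without 14-3-3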
Target sequence (P63103 whole entry, looked up): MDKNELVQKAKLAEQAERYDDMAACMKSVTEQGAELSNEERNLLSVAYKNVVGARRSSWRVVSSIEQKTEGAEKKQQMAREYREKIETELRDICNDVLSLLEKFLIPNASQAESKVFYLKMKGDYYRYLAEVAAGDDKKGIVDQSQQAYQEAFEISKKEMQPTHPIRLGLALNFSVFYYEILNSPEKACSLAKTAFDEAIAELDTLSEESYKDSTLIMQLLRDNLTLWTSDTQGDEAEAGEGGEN
NCF1 inh: p47phox (human) inhibition; inhibition, % at 24.7 µM; 220,000 compounds, 0.53% hits; AID 1274; P14598; p47phox/p22phox peptide binding, fluorescence polarization, 2 h;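 further: 0% = p47phox with labelled peptide and 100% = labelled peptide alone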
Active calls of the source: *; ! = not confirmed by another sample; [ ] = remark or other dose.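 How the source made its calls, unless noted: active means inhibition above about 30% (limit read from the data); inactive means the rest.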

Results for O=C(Cn1c2ccccc2c(=O)c2ccccc21)Nc1cccc(F)c1 ?
eIF4E-4G inh: -4; TbMetRS inhib: 0; SUMO HTRF inh: 25; p97 ATPase inh: 6; 14-3-3 Bad inh: 22; NCF1 inh: 14

How did COCCNC(=O)c1onc(CSc2ccccc2C)c1C(=O)O do in these assays?
eIF4E-4G inh: 1; TbMetRS inhib: 0; SUMO HTRF inh: 3; p97 ATPase inh: -1; 14-3-3 Bad inh: 29; NCF1 inh: -5

What do the screens show for `N#CC(c1nc2ccccc2nc1N1CCCCC1)S(=O)(=O)c1ccc(Cl)cc1` (centres undefined)?
SUMO HTRF inh: 75*

Results for Cc1cccc(N(CC(=O)NC(C)(C)C)C(=O)CS(=O)CC(=O)Nc2ccc3c(c2)OCO3)c1 (centres undefined) ?
eIF4E-4G inh: 1; TbMetRS inhib: 0; SUMO HTRF inh: 20; p97 ATPase inh: -1; 14-3-3 Bad inh: -13; NCF1 inh: -5

What do the screens show for `O=C(CSc1nc2c(c(C(F)(F)F)n1)CCc1ccccc1-2)NCc1ccccc1`?
eIF4E-4G inh: 5; TbMetRS inhib: 0; SUMO HTRF inh: 10; p97 ATPase inh: 2; 14-3-3 Bad inh: -10; NCF1 inh: -8

What do the screens show for `CC(=O)c1cccc(NC(=O)CSc2ccc(-c3ccco3)nn2)c1`?
TbMetRS inhib: 0; SUMO HTRF inh: 11

How did O=C(NCCCN1CCCCCC1)c1ccc(CS(=O)(=O)Cc2ccccc2F)o1 do in these assays?
eIF4E-4G inh: -58; TbMetRS inhib: -1; SUMO HTRF inh: -61; p97 ATPase inh: 1; 14-3-3 Bad inh: -97; NCF1 inh: 89*

How did COCC(=O)Oc1c(Sc2ccccc2[N+](=O)[O-])c(C)nn1C(C)(C)C do in these assays?
eIF4E-4G inh: 41*; TbMetRS inhib: -1; SUMO HTRF inh: 12; p97 ATPase inh: 4; 14-3-3 Bad inh: 42; NCF1 inh: 7

How did CC(=O)Nc1ccc(NC(=O)Cc2sc(-c3cccnc3)nc2-c2ccc(C)cc2)cc1 do in these assays?
eIF4E-4G inh: -2; TbMetRS inhib: -1; SUMO HTRF inh: -14; p97 ATPase inh: 15*; 14-3-3 Bad inh: 2; NCF1 inh: -10

What do the screens show for `COc1c(Cl)cc(Cl)cc1/C=N/NC(=O)c1nnn(-c2nonc2N)c1CN1CCC(C)CC1`?
TbMetRS inhib: 0; SUMO HTRF inh: 5

Results for C=CCN1C(=O)/C(=C2/Sc3ccccc3N2CCCS(=O)(=O)O)SC1=S ?
eIF4E-4G inh: 6; TbMetRS inhib: -1; SUMO HTRF inh: 1; p97 ATPase inh: 14; 14-3-3 Bad inh: 72*; NCF1 inh: -45

Results for CCOC(=O)c1c(C)[nH]c(C(=O)CN2CCN(CC)CC2)c1C ?
eIF4E-4G inh: 54*; TbMetRS inhib: 0; SUMO HTRF inh: 18; p97 ATPase inh: 6; 14-3-3 Bad inh: 31; NCF1 inh: 0

Results for COc1ccc(C(=O)OCC(=O)c2ccc3c(c2)NC(=O)CO3)cc1OC ?
TbMetRS inhib: 0

How did COc1ccc(C2C3=C(CCCC3=O)Nc3c(-c4ccccc4)c(C)nn32)cc1 (centres undefined) do in these assays?
eIF4E-4G inh: 3; TbMetRS inhib: -1; SUMO HTRF inh: 51*; p97 ATPase inh: 1; 14-3-3 Bad inh: -25; NCF1 inh: 3

How did Cc1ccccc1S(=O)(=O)NC(=O)C1(C)CCN1C(=O)COc1ccc(Cl)cc1 (centres undefined) do in these assays?
TbMetRS inhib: 0

How did Nc1ccc(-c2nc3ccc(N)cc3[nH]2)cc1 do in these assays?
eIF4E-4G inh: 15; TbMetRS inhib: 3; SUMO HTRF inh: 66*; p97 ATPase inh: 6; 14-3-3 Bad inh: 6; NCF1 inh: -8

What do the screens show for `CN1CCN(CCCNC(=O)c2ccc(/C=C3\Sc4ccccc4N(Cc4ccccc4F)C3=O)cc2)CC1`?
eIF4E-4G inh: 31*; TbMetRS inhib: -1; SUMO HTRF inh: 16; p97 ATPase inh: 1; 14-3-3 Bad inh: 86*; NCF1 inh: 86*

How did O=C(O)c1ccc(-n2c(=O)c3ccccc3c3ccccc3c2=O)cc1 do in these assays?
eIF4E-4G inh: 2; TbMetRS inhib: -1; SUMO HTRF inh: 8; p97 ATPase inh: 1; 14-3-3 Bad inh: -4; NCF1 inh: -7

How did O=C(NNS(=O)(=O)c1ccc(C(F)(F)F)cc1)c1cnn(-c2ccccc2)c1C(F)(F)F do in these assays?
eIF4E-4G inh: -4; TbMetRS inhib: 0; SUMO HTRF inh: 1; p97 ATPase inh: -3; 14-3-3 Bad inh: -2; NCF1 inh: -4

Results for Cn1c(=O)c2ncn(CC(=O)N/N=C/c3ccco3)c2n(C)c1=O ?
eIF4E-4G inh: 5; TbMetRS inhib: 0; SUMO HTRF inh: 2; p97 ATPase inh: 1; 14-3-3 Bad inh: 0; NCF1 inh: -7

How did CCN(CC)CCN(C)Cc1ccc(Br)cc1 do in these assays?
eIF4E-4G inh: -1; TbMetRS inhib: 0; SUMO HTRF inh: -11; p97 ATPase inh: 1; 14-3-3 Bad inh: 76*; NCF1 inh: 0

How did CCOc1ccc(N/C=C/C(=O)c2ccc(C)cc2)c([N+](=O)[O-])c1 do in these assays?
eIF4E-4G inh: 0; TbMetRS inhib: -1; SUMO HTRF inh: 11; p97 ATPase inh: -6; 14-3-3 Bad inh: -2; NCF1 inh: 37*

What do the screens show for `CSCCC(C(=O)Nc1c(C)cccc1C)n1c(COc2ccc(C)cc2)nc2ccccc21` (centres undefined)?
TbMetRS inhib: 0

How did COc1ccccc1-n1cnc2c(c1=O)c1nc3ccccc3nc1n2-c1ccc(C)c(C)c1 do in these assays?
eIF4E-4G inh: 6; TbMetRS inhib: -1; p97 ATPase inh: 0; 14-3-3 Bad inh: 41; NCF1 inh: 35*

What do the screens show for `Oc1ccc(C[C@H]2CNC(=S)N2CC2CCCN2C[C@H](Cc2ccccc2)N2C[C@H](Cc3ccc(O)cc3)N(CC3CCCCC3)C2=S)cc1` (some centres undefined)?
TbMetRS inhib: -1

What do the screens show for `CCC(C)C(=O)Nc1nnc(SCC(=O)Nc2ccccc2F)s1` (centres undefined)?
eIF4E-4G inh: -2; TbMetRS inhib: 0; SUMO HTRF inh: 21; p97 ATPase inh: -4; 14-3-3 Bad inh: 87*; NCF1 inh: -5

How did CC1CC(C)CN(C(=O)Cn2cc(C=O)c3ccccc32)C1 (centres undefined) do in these assays?
eIF4E-4G inh: -2; TbMetRS inhib: 0; SUMO HTRF inh: 3; p97 ATPase inh: -4; 14-3-3 Bad inh: 83*; NCF1 inh: -7

What do the screens show for `C=CCn1c(Cc2ccccc2)n[nH]c1=S`?
eIF4E-4G inh: 5; TbMetRS inhib: -1; SUMO HTRF inh: -6; p97 ATPase inh: 5; 14-3-3 Bad inh: -14; NCF1 inh: 8

Results for O=c1c(O)c(-c2ccccc2)oc2cc(O)cc(O)c12 ?
TbMetRS inhib: -3

What do the screens show for `COc1ccc(C(=O)CSc2nc(SC)ns2)cc1OC`?
eIF4E-4G inh: -11; TbMetRS inhib: -1; SUMO HTRF inh: -8; p97 ATPase inh: -1; 14-3-3 Bad inh: -9; NCF1 inh: -10

Results for COC(=O)c1ccc(CSc2n[nH]c(=S)s2)o1 ?
eIF4E-4G inh: 33*; TbMetRS inhib: 0; SUMO HTRF inh: 9; p97 ATPase inh: 3; 14-3-3 Bad inh: 30; NCF1 inh: -2

How did Oc1ccc(Cl)cc1Nc1nc(NCC2CCCO2)c2ccccc2n1 (centres undefined) do in these assays?
TbMetRS inhib: 1

Screening data (PubChem BioAssay)
